Assay results reported in ChEMBL document CHEMBL5131524, “Design and Synthesis of Tranylcypromine-Derived LSD1 Inhibitors with Improved hERG and Microsomal Stability Profiles” (ACS Med Chem Lett, 2022).

How the values were obtained:
hERG (KCNH2) = hERG (KCNH2) (Homo sapiens, UniProt Q12809); assay: Inhibition of human ERG expressed in human HEK293 cells at 10 uM for 2 mins by whole-cell patch-clamp system; type: toxicity, cell-based; settings: HEK293 cells expressing human ERG
In short: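 hERG inhibition was measured by automated patch clamp in HEK293 cells expressing hERG. Values are the mean of three independent experiments.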

[1] = Metabolic stability in mouse liver microsomes assessed as compound remaining and measured after 60 mins in presence of beta-NADPH by liquid chromatography tandem mass spectrometry analysis; type: ADME, Microsome; settings: read-out: Stability
In short: (§1)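 Percent of compound remaining after 60 min incubation with liver microsomes of each species (human, rat, mouse). Values are the mean of three independent experiments.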

[2] = Metabolic stability in rat liver microsomes assessed as compound remaining and measured after 60 mins in presence of beta-NADPH by liquid chromatography tandem mass spectrometry analysis; type: ADME, Microsome; settings: read-out: Stability; in short: as §1
[3] = Metabolic stability in human liver microsomes assessed as compound remaining and measured after 60 mins in presence of beta-NADPH by liquid chromatography tandem mass spectrometry analysis; type: ADME, Microsome; settings: read-out: Stability; in short: as §1
[4] = Tmax in ICR mouse serum at 10 mg/kg, ip; type: ADME, organism-based
In short: (§2)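 Single intraperitoneal injection, 10 mg/5 mL per kilogram, to male ICR mice aged eight weeks (n = 3). Serum concentration–time profiles were measured, giving AUC0–∞ […], Cmax, Tmax and serum half-life.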

[5] = molecular target: T1, Amine oxidase [flavin-containing] B (Homo sapiens, UniProt P27338); assay: Inhibition of MAO-B (unknown origin) using tyramine as substrate and measured after 10 mins by peroxidase-coupled reaction method
T1 sequence (P27338 whole entry): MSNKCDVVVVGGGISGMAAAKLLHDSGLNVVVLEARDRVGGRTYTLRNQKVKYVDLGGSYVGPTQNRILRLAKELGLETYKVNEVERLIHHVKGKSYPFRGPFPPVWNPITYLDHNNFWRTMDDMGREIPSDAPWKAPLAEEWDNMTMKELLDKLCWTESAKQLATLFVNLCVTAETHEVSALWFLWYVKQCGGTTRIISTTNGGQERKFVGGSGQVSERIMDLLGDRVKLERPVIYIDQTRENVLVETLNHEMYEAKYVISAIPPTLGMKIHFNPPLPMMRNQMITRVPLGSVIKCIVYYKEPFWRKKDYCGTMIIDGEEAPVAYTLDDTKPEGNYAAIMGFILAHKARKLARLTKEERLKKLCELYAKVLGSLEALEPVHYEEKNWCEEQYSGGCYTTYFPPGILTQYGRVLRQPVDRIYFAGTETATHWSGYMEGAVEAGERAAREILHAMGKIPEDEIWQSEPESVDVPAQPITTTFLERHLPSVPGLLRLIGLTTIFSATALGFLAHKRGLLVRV

[6] = Cmax in ICR mouse serum at 10 mg/kg, ip; type: ADME, organism-based; parameters: dose 10 mg/kg, route ip; in short: as §2
[7] = AUC (0-infinity) in ICR mouse at 10 mg/kg, ip; type: ADME, organism-based; parameters: time infinity, dose 10 mg/kg, route ip; settings: in vivo; in short: as §2
[8] = Half life in ICR mouse serum at 10 mg/kg, ip; type: ADME, organism-based; in short: as §2
[9] = molecular target: T2, Amine oxidase [flavin-containing] A (Homo sapiens, UniProt P21397); assay: Inhibition of MAO-A (unknown origin) using tyramine as substrate and measured after 10 mins by peroxidase-coupled reaction method
T2 sequence (P21397 whole entry): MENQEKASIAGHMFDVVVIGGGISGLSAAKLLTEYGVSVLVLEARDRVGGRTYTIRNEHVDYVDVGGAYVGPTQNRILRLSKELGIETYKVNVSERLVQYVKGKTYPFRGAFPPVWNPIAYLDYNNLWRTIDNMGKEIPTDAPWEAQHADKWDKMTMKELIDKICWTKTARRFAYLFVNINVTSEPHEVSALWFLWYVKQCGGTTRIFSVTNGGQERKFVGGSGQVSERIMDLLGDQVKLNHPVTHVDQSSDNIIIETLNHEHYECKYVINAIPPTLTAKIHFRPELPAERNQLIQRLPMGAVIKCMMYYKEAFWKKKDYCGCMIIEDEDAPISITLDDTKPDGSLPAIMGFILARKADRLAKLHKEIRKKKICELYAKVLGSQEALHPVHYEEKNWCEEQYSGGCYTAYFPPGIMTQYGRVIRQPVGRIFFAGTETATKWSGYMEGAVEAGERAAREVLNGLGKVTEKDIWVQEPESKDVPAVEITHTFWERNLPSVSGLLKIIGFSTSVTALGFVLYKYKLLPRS

hERG (KCNH2), sequence (Q12809 whole entry): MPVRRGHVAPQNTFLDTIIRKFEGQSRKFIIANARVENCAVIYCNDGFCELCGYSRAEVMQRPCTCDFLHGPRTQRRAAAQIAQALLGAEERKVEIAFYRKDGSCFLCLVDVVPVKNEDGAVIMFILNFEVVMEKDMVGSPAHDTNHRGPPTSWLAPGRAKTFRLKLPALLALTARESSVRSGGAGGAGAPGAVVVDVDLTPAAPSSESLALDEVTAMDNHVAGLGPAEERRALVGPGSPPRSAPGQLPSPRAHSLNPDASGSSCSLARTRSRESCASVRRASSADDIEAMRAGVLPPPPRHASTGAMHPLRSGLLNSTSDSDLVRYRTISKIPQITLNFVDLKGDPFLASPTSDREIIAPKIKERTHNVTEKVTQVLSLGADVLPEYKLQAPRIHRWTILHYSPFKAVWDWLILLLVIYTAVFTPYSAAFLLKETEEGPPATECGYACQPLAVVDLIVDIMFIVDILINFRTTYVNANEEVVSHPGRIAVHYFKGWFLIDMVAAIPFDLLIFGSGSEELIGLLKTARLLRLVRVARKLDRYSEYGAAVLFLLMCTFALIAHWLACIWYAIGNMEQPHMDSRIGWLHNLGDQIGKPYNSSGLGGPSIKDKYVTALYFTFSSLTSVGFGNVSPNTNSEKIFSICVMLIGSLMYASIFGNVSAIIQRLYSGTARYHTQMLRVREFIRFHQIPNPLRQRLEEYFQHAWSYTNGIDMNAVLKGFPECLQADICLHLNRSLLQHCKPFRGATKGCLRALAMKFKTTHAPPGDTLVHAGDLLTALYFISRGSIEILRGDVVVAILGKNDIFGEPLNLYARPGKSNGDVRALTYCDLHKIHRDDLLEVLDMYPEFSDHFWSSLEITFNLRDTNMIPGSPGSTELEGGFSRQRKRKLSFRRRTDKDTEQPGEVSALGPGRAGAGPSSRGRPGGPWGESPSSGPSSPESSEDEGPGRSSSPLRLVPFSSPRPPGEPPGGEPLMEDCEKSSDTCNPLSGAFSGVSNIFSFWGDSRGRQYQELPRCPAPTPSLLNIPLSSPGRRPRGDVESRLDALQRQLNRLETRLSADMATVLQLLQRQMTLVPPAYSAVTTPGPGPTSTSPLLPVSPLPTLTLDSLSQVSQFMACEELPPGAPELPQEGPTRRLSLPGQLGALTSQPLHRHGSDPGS

| remaining at 1 h [1] | remaining at 1 h [2] | remaining at 1 h [3] | Structure (SMILES) | inhibition at 2 min, 10 µM (hERG (KCNH2)) | further results |
| --- | --- | --- | --- | --- | --- |
| 25% | 24% | 0% | O=C(CNC1CC1c1cc(F)cc(F)c1OCc1cccnc1F)N1CCC(N2CC3CCC(C2)N3)CC1 (configuration not stated) | 23% |  |
| 42% | 20% | 41% | O=C(CNC1CC1c1cc(F)cc(F)c1OCc1cccnc1F)N1CCC2(CCCN2)CC1 (configuration not stated) | 62% |  |
| 73% | 56% | 44% | O=C(CNC1CC1c1cc(F)cc(F)c1OCc1cccnc1F)N1CCC2(CCNC2)CC1 (configuration not stated) | 10% |  |
| 62% | 62% | 38% | O=C(CN[C@H]1C[C@@H]1c1cc(F)cc(F)c1OCc1cccnc1F)N1CCC2(CCNC2)CC1 |  | Tmax [4]: 30 min; Ki [5]: > 250 µM; Cmax [6]: 3030 nM; AUC(0-inf) [7]: 5.09 µM·h; half-life [8]: 234 min; Ki [9]: > 250 µM |
| 73% | 55% | 45% | O=C(CN[C@@H]1C[C@H]1c1cc(F)cc(F)c1OCc1cccnc1F)N1CCC2(CCNC2)CC1 |  | Ki [5]: > 250 µM; Ki [9]: > 250 µM |
| 0% | 0% | 0% | O=C(CNC1CC1c1cc(F)cc(F)c1OCc1cccnc1F)N1CCC(N2CC3CCC(C2)O3)CC1 (configuration not stated) | 32% |  |

More lines, now with the values behind:

| Structure (SMILES) | remaining at 1 h [1] | remaining at 1 h [2] | remaining at 1 h [3] | inhibition at 2 min, 10 µM (hERG (KCNH2)) | further results |
| --- | --- | --- | --- | --- | --- |
| COCCN1CCN(C(=O)CNC2CC2c2cc(F)cc(F)c2OCc2ccccc2)CC1 (configuration not stated) |  |  |  | 50% |  |
| COCCN1CCN(C(=O)CNC2CC2c2cc(F)cc(F)c2OCc2cccnc2F)CC1 (configuration not stated) |  |  |  | 21% |  |
| COCCN1CCN(C(=O)CNC2CC2c2cc(F)cc(F)c2OCc2ccnc(F)c2)CC1 (configuration not stated) |  |  |  | 46% |  |
| COCCN1CCN(C(=O)CNC2CC2c2cc(F)cc(F)c2OCc2cnn(C)c2)CC1 (configuration not stated) |  |  |  | 14% |  |
| COCCN1CCN(C(=O)CNC2CC2c2cc(F)cc(F)c2OCc2cc[nH]n2)CC1 (configuration not stated) |  |  |  | 8% |  |
| COCCN1CCN(C(=O)CNC2CC2c2cc(F)cc(F)c2OCCc2ccccc2)CC1 (configuration not stated) |  |  |  | 76% |  |
| COCCN1CCN(C(=O)CNC2CC2c2cc(F)cc(F)c2OCCc2ccc(F)cc2)CC1 (configuration not stated) |  |  |  | > 100% |  |
| CN1CCN(C(=O)CNC2CC2c2cc(F)cc(F)c2OCc2ccccc2)CC1 (racemic) |  |  |  | 51% | Tmax [4]: 15 min; Cmax [6]: 960 nM; AUC(0-inf) [7]: 0.98 µM·h; half-life [8]: 57 min |
